Calls of active or inactive are those of the source. The calls are words filed in the database; no cut-off is given here.
Columns and labels:
[1] = molecular target: Sodium-dependent serotonin transporter (Homo sapiens, UniProt P31645); assay: Binding affinity to human SERT
D(1A) dopamine receptor = D(1A) dopamine receptor (Homo sapiens, UniProt P21728); assay: Binding affinity to dopamine D1
[2] = molecular target: 5-hydroxytryptamine receptor 2A (Homo sapiens, UniProt P28223); assay: Binding affinity to 5HT2A receptor
5-hydroxytryptamine receptor 2A, sequence (P28223 whole entry): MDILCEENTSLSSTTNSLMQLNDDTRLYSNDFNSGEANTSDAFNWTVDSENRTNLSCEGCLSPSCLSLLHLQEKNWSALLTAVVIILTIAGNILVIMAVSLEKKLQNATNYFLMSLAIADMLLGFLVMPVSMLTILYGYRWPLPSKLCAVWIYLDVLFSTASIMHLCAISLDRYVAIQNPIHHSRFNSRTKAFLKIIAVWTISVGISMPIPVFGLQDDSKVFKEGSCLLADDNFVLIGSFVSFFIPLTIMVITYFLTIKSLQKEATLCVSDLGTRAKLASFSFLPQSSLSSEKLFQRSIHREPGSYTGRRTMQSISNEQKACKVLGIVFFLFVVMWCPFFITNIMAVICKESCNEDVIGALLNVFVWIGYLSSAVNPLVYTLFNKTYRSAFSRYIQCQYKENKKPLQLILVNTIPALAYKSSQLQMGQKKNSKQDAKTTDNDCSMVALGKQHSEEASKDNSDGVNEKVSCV

[3] = molecular target: 5-hydroxytryptamine receptor 2B (Homo sapiens, UniProt P41595); assay: Binding affinity to 5HT2B receptor
5-hydroxytryptamine receptor 2B, sequence (P41595 whole entry): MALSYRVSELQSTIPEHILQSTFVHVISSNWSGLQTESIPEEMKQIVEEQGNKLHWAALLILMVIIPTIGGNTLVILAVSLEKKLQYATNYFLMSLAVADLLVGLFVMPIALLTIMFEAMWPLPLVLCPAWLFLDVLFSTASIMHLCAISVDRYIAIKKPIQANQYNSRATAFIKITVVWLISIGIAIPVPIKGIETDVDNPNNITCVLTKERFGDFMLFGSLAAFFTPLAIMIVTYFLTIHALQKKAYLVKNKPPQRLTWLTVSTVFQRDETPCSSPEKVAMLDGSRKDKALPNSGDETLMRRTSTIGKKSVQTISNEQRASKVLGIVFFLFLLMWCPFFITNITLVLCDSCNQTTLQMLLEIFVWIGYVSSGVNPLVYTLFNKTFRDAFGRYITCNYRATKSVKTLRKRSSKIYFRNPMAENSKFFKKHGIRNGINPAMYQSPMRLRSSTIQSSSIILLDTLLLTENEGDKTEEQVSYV

[4] = molecular target: 5-hydroxytryptamine receptor 7 (Homo sapiens, UniProt P34969); assay: Binding affinity to 5HT7 receptor
Brain = assay: Drug concentration in rat brain at 3 mg/kg, po after 2 hrs by microdialysis method; assay type: ADME, organism-based; set-up: dose 3 mg/kg, route oral; details: in vivo
In short: (§1)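 Rats dosed orally at 3 mg/kg as part of the frontal-cortex microdialysis experiments. Drug levels in brain and plasma sampled at 2 h after dosing. Oral bioavailability, Tmax and half-life are reported from the same oral 3 mg/kg dosing in rat.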

[5] = molecular target: 5-hydroxytryptamine receptor 4 (Homo sapiens, UniProt Q13639); assay: Binding affinity to 5HT4 receptor
5-hydroxytryptamine receptor 4, sequence (Q13639 whole entry): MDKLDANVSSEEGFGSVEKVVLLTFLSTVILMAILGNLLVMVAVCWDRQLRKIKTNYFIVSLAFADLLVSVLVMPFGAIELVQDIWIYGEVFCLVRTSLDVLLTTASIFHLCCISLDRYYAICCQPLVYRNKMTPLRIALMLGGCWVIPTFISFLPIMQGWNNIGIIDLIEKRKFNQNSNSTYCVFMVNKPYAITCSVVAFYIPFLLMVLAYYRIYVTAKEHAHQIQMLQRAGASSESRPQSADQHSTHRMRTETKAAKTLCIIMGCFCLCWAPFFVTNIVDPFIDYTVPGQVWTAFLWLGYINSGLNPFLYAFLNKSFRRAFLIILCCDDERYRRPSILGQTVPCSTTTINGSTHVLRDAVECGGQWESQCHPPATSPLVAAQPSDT

[6] = molecular target: 5-hydroxytryptamine receptor 1B (Homo sapiens, UniProt P28222); assay: Binding affinity to 5HT1B receptor
[7] = molecular target: 5-hydroxytryptamine receptor 6 (Homo sapiens, UniProt P50406); assay: Binding affinity to 5HT6 receptor
5-hydroxytryptamine receptor 6, sequence (P50406 whole entry): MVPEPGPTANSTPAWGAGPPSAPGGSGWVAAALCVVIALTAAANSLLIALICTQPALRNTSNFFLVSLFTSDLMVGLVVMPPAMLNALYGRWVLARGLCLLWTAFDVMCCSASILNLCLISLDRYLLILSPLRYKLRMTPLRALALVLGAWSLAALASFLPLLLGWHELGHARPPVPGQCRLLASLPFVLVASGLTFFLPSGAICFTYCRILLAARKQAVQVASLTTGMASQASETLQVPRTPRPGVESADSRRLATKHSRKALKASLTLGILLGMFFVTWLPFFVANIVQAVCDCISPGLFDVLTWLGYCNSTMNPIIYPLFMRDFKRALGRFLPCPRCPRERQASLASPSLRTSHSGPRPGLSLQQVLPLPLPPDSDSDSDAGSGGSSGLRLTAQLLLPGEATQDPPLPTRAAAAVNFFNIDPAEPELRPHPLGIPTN

Rattus norvegicus [8] = assay: Increase in extracellular serotonin levels in rat frontal cortex at 3 mg/kg, po by microdialysis method relative to untreated control; assay type: functional
In short: (§2)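 In vivo microdialysis in rat frontal cortex measuring extracellular serotonin. Oral doses were 1 and 3 mg/kg, with a reference SSRI at 5 mg/kg po; an iv arm used 1.0 mg/kg. Change is expressed as percent increase over vehicle-treated controls, with significance tested against vehicle.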

D(2) dopamine receptor = D(2) dopamine receptor (Homo sapiens, UniProt P14416); assay: Binding affinity to dopamine D2
D(2) dopamine receptor, sequence (P14416 whole entry): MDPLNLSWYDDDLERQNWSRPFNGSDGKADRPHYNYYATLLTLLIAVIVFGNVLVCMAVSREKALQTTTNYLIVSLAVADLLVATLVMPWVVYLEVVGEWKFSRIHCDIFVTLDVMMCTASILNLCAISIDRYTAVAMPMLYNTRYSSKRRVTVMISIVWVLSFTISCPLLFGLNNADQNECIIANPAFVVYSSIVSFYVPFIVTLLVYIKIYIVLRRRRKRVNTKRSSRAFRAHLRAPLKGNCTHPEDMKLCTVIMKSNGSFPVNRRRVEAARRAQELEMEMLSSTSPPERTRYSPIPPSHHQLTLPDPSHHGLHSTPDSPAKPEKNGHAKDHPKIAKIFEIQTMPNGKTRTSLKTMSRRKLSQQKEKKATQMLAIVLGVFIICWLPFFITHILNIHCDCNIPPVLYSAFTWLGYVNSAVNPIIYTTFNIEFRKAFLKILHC

[9] = molecular target: T1, 5-hydroxytryptamine receptor 1A (Homo sapiens, UniProt P08908); assay: Binding affinity to 5HT1A receptor
T1 sequence (P08908 whole entry): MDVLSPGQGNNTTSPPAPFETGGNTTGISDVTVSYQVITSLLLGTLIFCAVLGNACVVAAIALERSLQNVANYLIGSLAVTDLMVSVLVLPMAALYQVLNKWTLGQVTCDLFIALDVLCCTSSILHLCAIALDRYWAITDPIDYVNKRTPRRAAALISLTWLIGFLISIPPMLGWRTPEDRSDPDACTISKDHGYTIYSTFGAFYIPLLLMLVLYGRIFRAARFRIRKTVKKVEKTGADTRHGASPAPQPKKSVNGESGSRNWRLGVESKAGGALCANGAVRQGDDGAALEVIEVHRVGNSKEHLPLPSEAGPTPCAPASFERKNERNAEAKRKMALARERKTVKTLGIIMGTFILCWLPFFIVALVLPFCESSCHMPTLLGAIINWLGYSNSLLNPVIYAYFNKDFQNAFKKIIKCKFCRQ

[10] = Drug concentration in rat plasma at 3 mg/kg, po after 2 hrs by microdialysis method; assay type: ADME, organism-based; set-up: dose 3 mg/kg, route oral; in short: as §1
[11] = molecular target: Sodium-dependent noradrenaline transporter (Homo sapiens, UniProt P23975); assay: Binding affinity to human NET
Sodium-dependent noradrenaline transporter, sequence (P23975 whole entry): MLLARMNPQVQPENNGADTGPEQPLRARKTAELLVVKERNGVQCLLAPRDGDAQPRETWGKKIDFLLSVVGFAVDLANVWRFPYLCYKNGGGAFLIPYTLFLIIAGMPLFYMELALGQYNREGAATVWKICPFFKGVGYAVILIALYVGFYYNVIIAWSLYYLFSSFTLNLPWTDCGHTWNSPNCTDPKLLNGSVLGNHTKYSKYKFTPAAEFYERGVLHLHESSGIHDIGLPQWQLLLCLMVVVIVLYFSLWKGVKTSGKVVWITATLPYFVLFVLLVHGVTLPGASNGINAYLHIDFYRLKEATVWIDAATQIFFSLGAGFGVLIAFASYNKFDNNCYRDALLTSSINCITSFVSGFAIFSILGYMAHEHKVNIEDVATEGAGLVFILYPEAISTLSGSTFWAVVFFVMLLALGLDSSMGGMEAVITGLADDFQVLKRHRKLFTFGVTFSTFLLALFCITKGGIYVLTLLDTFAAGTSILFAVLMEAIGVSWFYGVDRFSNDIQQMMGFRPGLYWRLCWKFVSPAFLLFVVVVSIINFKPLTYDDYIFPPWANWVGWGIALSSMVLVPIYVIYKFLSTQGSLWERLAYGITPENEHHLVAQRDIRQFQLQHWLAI

Rattus norvegicus [12] = assay: Increase in extracellular serotonin levels in po dosed rat frontal cortex; assay type: functional, organism-based; in short: as §2
Rattus norvegicus [13] = assay: Increase in extracellular serotonin levels in rat frontal cortex at 5 mg/kg, po by microdialysis method relative to untreated control; assay type: functional, organism-based; set-up: dose 5 mg/kg; in short: as §2
[14] = molecular target: Sodium-dependent dopamine transporter (Homo sapiens, UniProt Q01959); assay: Binding affinity to human DAT
Sodium-dependent dopamine transporter, sequence (Q01959 whole entry): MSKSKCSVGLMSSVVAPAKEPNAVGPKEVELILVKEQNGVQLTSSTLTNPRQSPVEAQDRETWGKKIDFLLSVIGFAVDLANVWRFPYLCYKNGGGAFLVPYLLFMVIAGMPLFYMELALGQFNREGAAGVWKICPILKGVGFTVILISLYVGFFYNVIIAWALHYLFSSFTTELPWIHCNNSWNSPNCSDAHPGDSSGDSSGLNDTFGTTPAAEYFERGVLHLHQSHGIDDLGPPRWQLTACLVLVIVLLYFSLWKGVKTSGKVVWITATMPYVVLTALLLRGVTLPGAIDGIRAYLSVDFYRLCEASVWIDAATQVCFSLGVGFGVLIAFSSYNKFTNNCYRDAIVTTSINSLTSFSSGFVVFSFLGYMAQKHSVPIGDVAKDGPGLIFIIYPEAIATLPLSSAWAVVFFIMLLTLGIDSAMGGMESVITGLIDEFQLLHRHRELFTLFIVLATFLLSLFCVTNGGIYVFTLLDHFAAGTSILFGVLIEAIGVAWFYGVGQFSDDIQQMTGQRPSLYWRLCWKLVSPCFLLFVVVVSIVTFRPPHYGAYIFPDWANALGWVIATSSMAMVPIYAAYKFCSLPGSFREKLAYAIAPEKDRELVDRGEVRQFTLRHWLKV

[15] = molecular target: 5-hydroxytryptamine receptor 5A (Homo sapiens, UniProt P47898); assay: Binding affinity to 5HT5A receptor
5-hydroxytryptamine receptor 5A, sequence (P47898 whole entry): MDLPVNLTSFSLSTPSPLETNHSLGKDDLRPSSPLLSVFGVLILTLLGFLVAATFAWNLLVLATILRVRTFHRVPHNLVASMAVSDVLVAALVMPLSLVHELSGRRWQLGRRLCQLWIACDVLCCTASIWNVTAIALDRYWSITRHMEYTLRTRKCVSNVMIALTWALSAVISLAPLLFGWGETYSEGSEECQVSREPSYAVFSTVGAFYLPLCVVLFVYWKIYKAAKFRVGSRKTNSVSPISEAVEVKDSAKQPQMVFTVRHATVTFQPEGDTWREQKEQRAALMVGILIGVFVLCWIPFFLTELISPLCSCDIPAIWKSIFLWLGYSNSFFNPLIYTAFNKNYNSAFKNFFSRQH

[16] = Oral bioavailability in rat plasma at 3 mg/kg by microdialysis method; assay type: ADME, organism-based; in short: as §1
[17] = Half life in rat at 3 mg/kg, po by microdialysis method; assay type: ADME, organism-based; set-up: dose 3 mg/kg, route oral; details: in vivo; in short: as §1
[18] = molecular target: T2, 5-hydroxytryptamine receptor 2C (Homo sapiens, UniProt P28335); assay: Binding affinity to 5HT2C receptor
T2 sequence (P28335 whole entry): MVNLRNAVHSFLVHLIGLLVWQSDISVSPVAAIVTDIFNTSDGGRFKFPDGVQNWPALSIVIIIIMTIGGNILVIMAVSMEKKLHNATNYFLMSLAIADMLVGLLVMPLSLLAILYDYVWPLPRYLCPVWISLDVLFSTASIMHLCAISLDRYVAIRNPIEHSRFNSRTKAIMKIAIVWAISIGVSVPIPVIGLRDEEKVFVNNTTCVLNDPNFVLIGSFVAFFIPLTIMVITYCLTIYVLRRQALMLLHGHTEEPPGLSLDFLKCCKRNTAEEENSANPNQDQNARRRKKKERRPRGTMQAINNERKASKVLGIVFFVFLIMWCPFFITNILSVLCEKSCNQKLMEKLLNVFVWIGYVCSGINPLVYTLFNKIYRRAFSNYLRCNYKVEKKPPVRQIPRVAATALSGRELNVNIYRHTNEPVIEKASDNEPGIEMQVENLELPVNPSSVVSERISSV

[19] = Tmax in rat at 3 mg/kg, po by microdialysis method; assay type: ADME, organism-based; set-up: dose 3 mg/kg, route oral; details: in vivo; in short: as §1

Sodium-dependent serotonin transporter, sequence (P31645 whole entry): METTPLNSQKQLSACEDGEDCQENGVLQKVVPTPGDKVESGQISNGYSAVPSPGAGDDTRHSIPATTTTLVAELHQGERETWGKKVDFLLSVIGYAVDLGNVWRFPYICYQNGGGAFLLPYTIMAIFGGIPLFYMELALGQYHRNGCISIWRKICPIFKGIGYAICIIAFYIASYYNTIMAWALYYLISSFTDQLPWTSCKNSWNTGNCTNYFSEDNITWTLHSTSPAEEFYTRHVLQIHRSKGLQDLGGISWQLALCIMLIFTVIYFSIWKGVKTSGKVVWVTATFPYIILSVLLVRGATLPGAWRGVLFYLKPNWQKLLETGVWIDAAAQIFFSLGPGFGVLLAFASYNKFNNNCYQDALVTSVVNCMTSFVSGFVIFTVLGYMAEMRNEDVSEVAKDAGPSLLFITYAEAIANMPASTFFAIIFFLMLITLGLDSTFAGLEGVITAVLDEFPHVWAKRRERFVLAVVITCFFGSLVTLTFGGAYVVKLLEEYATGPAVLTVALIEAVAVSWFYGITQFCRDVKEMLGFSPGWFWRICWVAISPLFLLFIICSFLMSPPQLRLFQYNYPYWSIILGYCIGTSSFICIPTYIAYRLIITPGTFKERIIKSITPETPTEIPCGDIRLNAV
D(1A) dopamine receptor, sequence (P21728 whole entry): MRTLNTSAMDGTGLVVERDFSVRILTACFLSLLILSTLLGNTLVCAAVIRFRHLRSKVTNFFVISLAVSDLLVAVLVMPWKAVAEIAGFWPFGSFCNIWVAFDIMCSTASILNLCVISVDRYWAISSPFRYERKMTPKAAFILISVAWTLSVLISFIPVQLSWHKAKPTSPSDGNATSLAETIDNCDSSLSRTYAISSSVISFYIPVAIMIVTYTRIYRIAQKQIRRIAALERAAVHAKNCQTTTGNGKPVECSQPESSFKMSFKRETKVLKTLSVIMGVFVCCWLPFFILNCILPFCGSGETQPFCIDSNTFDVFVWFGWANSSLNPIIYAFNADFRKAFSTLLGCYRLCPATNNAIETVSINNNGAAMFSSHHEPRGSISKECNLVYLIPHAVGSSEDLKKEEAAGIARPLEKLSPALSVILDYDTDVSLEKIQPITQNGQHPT

Q: With `CN(C)[C@@H]1CC[C@@H](c2c[nH]c3ccc(F)cc23)C1` as the compound, how does the IC50 [1] read?
A: 2.8 nM

Q: Which IC50 [1] does the source give for `CN(C)[C@H]1CC[C@H](c2c[nH]c3ccc(C#N)cc23)C1` here?
A: 0.97 nM

Q: With `N#Cc1ccc2[nH]cc(C3CCC(NCc4ccccc4)C3)c2c1` (stereo not drawn) as the compound, how does the IC50 [1] read?
A: 15 nM

Q: Which IC50 [1] does the source give for `CN(C)C1CCC(c2c[nH]c3ccc(Cl)cc23)C1` (stereo not drawn) here?
A: 3 nM

Q: With `CN(C)C1CCC(c2c[nH]c3ccc(C#N)cc23)C1` (stereo not drawn) as the compound, how does the IC50 [1] read?
A: 0.48 nM

Q: Which IC50 [1] does the source give for `CCN(C)C1CCC(c2c[nH]c3ccc(F)cc23)C1` (stereo not drawn) here?
A: 3.7 nM

Q: With `CCN(CC)C1CCC(c2c[nH]c3ccc(C#N)cc23)C1` (stereo not drawn) as the compound, how does the IC50 [1] read?
A: 6.2 nM

Q: Which IC50 [1] does the source give for `N#Cc1ccc2[nH]cc(C3CCC(N)C3)c2c1` (stereo not drawn) here?
A: 32 nM

Q: With `N#Cc1ccc2[nH]cc(C3CCC(N4CCc5ccccc5C4)C3)c2c1` (stereo not drawn) as the compound, how does the IC50 [1] read?
A: 6.5 nM

Q: With `CCCNC1CCC(c2c[nH]c3ccc(C#N)cc23)C1` (stereo not drawn) as the compound, how does the IC50 [1] read?
A: 30 nM

Q: With `N#Cc1ccc2[nH]cc(C3CCC(N4CCCC4)C3)c2c1` (stereo not drawn) as the compound, how does the IC50 [1] read?
A: 3 nM

Q: Which IC50 [1] does the source give for `CN(C)C1CCC(c2c[nH]c3cccc(F)c23)C1` (stereo not drawn) here?
A: 31 nM

Q: With `CN(C)C1CCC(c2c[nH]c3cccc(Br)c23)C1` (stereo not drawn) as the compound, how does the IC50 [1] read?
A: 5.3 nM

Q: For `CCN(CC)C1CCC(c2c[nH]c3ccc(F)cc23)C1` (stereo not drawn), which IC50 [1] is on record?
A: 7.3 nM

Q: Which IC50 [1] does the source give for `CN(C)C1CCC(c2c[nH]c3cc(Cl)ccc23)C1` (stereo not drawn) here?
A: 6.5 nM

Q: Which IC50 [1] does the source give for `Fc1ccc2[nH]cc(C3CCC(N4CCCC4)C3)c2c1` (stereo not drawn) here?
A: 2.9 nM

Q: For `N#Cc1ccc2[nH]cc(C3CCC(N4Cc5ccccc5C4)C3)c2c1` (stereo not drawn), which IC50 [1] is on record?
A: 6.8 nM

Q: With `CN(C)C1CCC(c2c[nH]c3ccc(F)cc23)C1` (stereo not drawn) as the compound, how does the IC50 [1] read?
A: 1.7 nM

Q: With `CN(Cc1ccccc1)C1CCC(c2c[nH]c3ccc(C#N)cc23)C1` (stereo not drawn) as the compound, how does the IC50 [1] read?
A: 5.3 nM

Q: With `CNC1CCC(c2c[nH]c3ccc(C#N)cc23)C1` (stereo not drawn) as the compound, how does the IC50 [1] read?
A: 8.5 nM

Q: Which IC50 [1] does the source give for `CN(CCc1ccccc1)C1CCC(c2c[nH]c3ccc(C#N)cc23)C1` (stereo not drawn) here?
A: 6.2 nM

Q: With `N#Cc1ccc2[nH]cc(C3CCC(N4CCOCC4)C3)c2c1` (stereo not drawn) as the compound, how does the IC50 [1] read?
A: 110 nM

Q: Which IC50 [1] does the source give for `CN(C)C1CCC(c2c[nH]c3c(Br)cccc23)C1` (stereo not drawn) here?
A: 1.6 nM

Q: For `CCNC1CCC(c2c[nH]c3ccc(C#N)cc23)C1` (stereo not drawn), which IC50 [1] is on record?
A: 6.6 nM

Q: For `CN(C)C1CCC(c2c[nH]c3c(Cl)cccc23)C1` (stereo not drawn), which IC50 [1] is on record?
A: 1.4 nM

Q: Which IC50 [1] does the source give for `CN(C)[C@@H]1CC[C@H](c2c[nH]c3ccc(F)cc23)C1` (single isomer, unassigned) here?
A: 2.4 nM

Q: Which IC50 [1] does the source give for `CN(C)C1CCC(c2c[nH]c3cc(F)ccc23)C1` (stereo not drawn) here?
A: 5.1 nM

Q: With `CN(C)C1CCC(c2c[nH]c3cc(Br)ccc23)C1` (stereo not drawn) as the compound, how does the IC50 [1] read?
A: 9.6 nM

Q: With `CN(C)[C@@H]1CC[C@@H](c2c[nH]c3ccc(C#N)cc23)C1` as the compound, how does the IC50 [1] read?
A: 1.3 nM

Q: Which results are given for `CN(C)[C@@H]1CC[C@H](c2c[nH]c3ccc(C#N)cc23)C1`?
A: IC50 (D(1A) dopamine receptor): 7.2 µM; IC50 [2]: 840 nM; IC50 [3]: > 10 µM; IC50 [4]: > 1000 nM; Drug uptake (Brain): 1000 nM; IC50 [5]: > 30 µM; IC50 [6]: 340 nM; IC50 [7]: 37 nM; Activity (Rattus norvegicus [8]): 150%; IC50 (D(2) dopamine receptor): > 30 µM; IC50 [9]: 1300 nM; concentration at 2 h [10]: 820 nM; IC50 [11]: 6.9 µM; Activity (Rattus norvegicus [12]): Dose-dependent effect; Activity (Rattus norvegicus [13]): Active; IC50 [14]: 1300 nM; IC50 [15]: > 1000 nM; bioavailability [16]: 51%; half-life [17]: 33 min; IC50 [1]: 0.22 nM; IC50 [18]: > 10 µM; Tmax [19]: 1 h

Q: With `N#Cc1ccc2[nH]cc(C3CCC(N4CCCCC4)C3)c2c1` (stereo not drawn) as the compound, how does the IC50 [1] read?
A: 65 nM

Q: With `CN(C)C1CCC(c2c[nH]c3ccc(Br)cc23)C1` (stereo not drawn) as the compound, how does the IC50 [1] read?
A: 4.3 nM

Q: Which IC50 [1] does the source give for `CCN(C)C1CCC(c2c[nH]c3ccc(C#N)cc23)C1` (stereo not drawn) here?
A: 1.6 nM

Q: With `N#Cc1ccc2[nH]cc(C3CCC(NCCc4ccccc4)C3)c2c1` (stereo not drawn) as the compound, how does the IC50 [1] read?
A: 10 nM

Q: Which IC50 [1] does the source give for `CN(C)C1CCC(c2c[nH]c3c(F)cccc23)C1` (stereo not drawn) here?
A: 3.3 nM

Q: For `CN(C)[C@H]1CC[C@H](c2c[nH]c3ccc(F)cc23)C1`, which IC50 [1] is on record?
A: 5.9 nM

Q: With `CN(C)[C@H]1CC[C@@H](c2c[nH]c3ccc(C#N)cc23)C1` as the compound, how does the IC50 [1] read?
A: 0.38 nM
